# thrombin 1536: thrombin (human) inhibition; P00734; alpha-thrombin, Boc-VPR-AMC fluorogenic substrate cleavage; inhibition, % at 5 µM; hit rate 0.26% among 220,000; AID 1046;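 active = inhibition at or above 40%; inactive = inhibition below 40%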;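 note: 0% = enzyme with no compound and 100% = wells without enzyme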
#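 signal = AMC fluorescence, 355/460 nm | material = human alpha-thrombin enzyme | control set = enzyme without compound as high, wells lacking enzyme as low | times = reaction at room temperature | read-out basis = percent inhibition scaled between no-compound controls and no-enzyme blanks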
# Calpain2 inh: calpain II (pig) inhibition. purified calpain II, fluorogenic peptide substrate, 30 min. inhibition, % at 16 µM. hit rate 0.37% among 220,000;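 active = inhibition above about 50%, limit read from the data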
# FXIIa inh 1536: blocks human coagulation factor XIIa protease activity. inhibition, % at 5 µM. P00748. hit rate 0.3% among 220,000. purified FXIIa, Boc-QGR-AMC fluorogenic substrate, 2 h; in the data active = inhibition above about 40%;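 note: 0% = enzyme with no compound and 100% = blank without enzyme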
# Target sequence (P00748 20-372 limits assumed): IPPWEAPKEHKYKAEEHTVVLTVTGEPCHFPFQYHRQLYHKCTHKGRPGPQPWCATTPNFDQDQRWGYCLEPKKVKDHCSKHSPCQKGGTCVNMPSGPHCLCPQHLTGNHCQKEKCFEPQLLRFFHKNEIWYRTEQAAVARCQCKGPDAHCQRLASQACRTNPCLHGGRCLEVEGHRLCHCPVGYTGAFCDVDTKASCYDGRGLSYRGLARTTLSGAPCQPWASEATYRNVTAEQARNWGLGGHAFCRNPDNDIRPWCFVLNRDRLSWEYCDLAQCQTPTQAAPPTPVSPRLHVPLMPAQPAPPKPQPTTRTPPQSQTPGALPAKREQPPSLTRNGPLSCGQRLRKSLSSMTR
# Target sequence (P00748 373-615 limits assumed): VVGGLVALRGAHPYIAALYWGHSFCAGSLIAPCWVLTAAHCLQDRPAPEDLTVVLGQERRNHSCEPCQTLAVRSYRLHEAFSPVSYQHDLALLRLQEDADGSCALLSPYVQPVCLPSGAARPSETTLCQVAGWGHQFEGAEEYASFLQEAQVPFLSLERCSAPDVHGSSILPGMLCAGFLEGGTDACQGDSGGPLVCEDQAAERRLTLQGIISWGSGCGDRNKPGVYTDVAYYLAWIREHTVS
# FXIa inh: factor XIa (human) inhibition; AID 798; inhibition, % at 5 µM; hit rate 0.14% among 220,000; P03951; purified FXIa, Boc-Glu-Ala-Arg-AMC fluorogenic substrate;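 active = inhibition of at least 40%; inactive = inhibition below 40%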;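 note: fluorescence of freed AMC excited at 355 nm; 0% = enzyme without compound and 100% = no enzyme blank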
# KLK5 inh: kallikrein 5 (human) inhibition; Q9Y337; recombinant hK5, fluorogenic AMC substrate cleavage; inhibition, % at 5 µM; hit rate 0.59% among 210,000; AID 873;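 active = inhibition of 40% or more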;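 note: 0% = enzyme controls without compound and 100% = no-enzyme blanks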
# Starred values were filed as active, the others as inactive; i = inactive; . = not tested or not shown. In the library only some 1.4% were active in any assay of this set; here they are far more common.
SMILES,thrombin 1536,Calpain2 inh,FXIIa inh 1536,FXIa inh,KLK5 inh
CCN1CCN(c2cc(C)c3cc(NC(=S)NCc4cccs4)ccc3n2)CC1,-0.6,51.0*,5.3,-1.0,-2.2
Cc1ccc(C)c(N2CCN(C(=O)CN(C)S(=O)(=O)c3ccc4c(c3)CCC(=O)N4)CC2)c1,-2.4,13.6,-4.2,-10.0,52.8*
O=C(CN(c1ccc2c(c1)OCCO2)S(=O)(=O)c1ccccc1)NCC1CCCO1 (configuration not stated),2.4,7.4,8.9,4.6,-2.7
O=C(NCc1ccccc1)C1=C[C@H](c2coc3ccccc3c2=O)C[C@H](OCCCCO)O1,-0.4,6.5,6.9,1.8,2.9
COCCN=c1scc(-c2cccs2)n1/N=C/c1ccc(O)c(O)c1O,-12.3,65.2*,9.9,0.8,-32.4
CCn1ncc(Br)c1C(=O)Nc1cc([N+](=O)[O-])ccc1C,54.3*,16.2,23.0,19.0,3.4
Cc1nc(-c2ccc(S(=O)(=O)N3CCN(C(c4ccccc4)c4ccccc4)CC3)s2)cs1,0.0,-49.6,10.8,0.9,2.6
CCCCNC(=O)CC(NS(=O)(=O)c1ccc(C)cc1)c1ccco1 (configuration not stated),0.6,3.0,14.4,9.8,-0.4
Cc1ccc(C(=O)Nc2ccc(Cl)cn2)cc1S(=O)(=O)N1CCOCC1,18.6,15.8,23.1,2.0,40.8*
O=C(c1cccs1)n1nc(-c2ccc(Cl)cc2)nc1NCc1ccco1,7.4,-6.0,16.8,3.3,-1.8
c1ccc(CSc2ncnc3sccc23)cc1,37.0,21.2,36.5,25.1,41.7*
Nc1nonc1C(=O)NCCNCc1cc(Br)ccc1OCc1ccccc1F,-13.8,75.1*,1.7,0.2,-21.3
O=C(CCN1C(=O)/C(=C/c2ccccc2)SC1=S)NNC(=O)c1cccnc1,-8.6,-9.1,8.7,2.2,-1.4
CCOC(=O)CC1C(=O)NCCN1Cc1ccc(OC)c(OC)c1 (configuration not stated),-4.4,2.1,7.9,-0.3,3.0
CC(=O)n1nc(-c2ccccc2)nc1NCc1ccc(N(C)C)cc1,61.1*,19.1,-7.0,-6.0,-23.9
Cc1cccc(OCC(=O)N/N=C/c2ccccc2C(=O)O)c1,33.8,29.1,25.8,43.1*,41.9*
CC(=O)Cc1nsc(NC(=O)c2cccc(F)c2)n1,0.5,17.6,21.0,24.9,52.3*
O=C(/C=C/c1cccc(Cl)c1)NCc1ccncc1,8.6,23.5,17.2,13.6,47.2*
O=C(NCC1CCCO1)c1cncc(Br)c1 (configuration not stated),-6.9,11.4,5.0,0.5,2.0
CCN(CC)c1ccc(N=Cc2cc(Br)ccc2O)cc1,1.1,-26.4,8.5,1.4,-2.3
CCCCOc1ccc(-c2nnn(C(C)(C)C(=O)OC)n2)cc1,2.0,-17.6,-3.1,-11.2,139.8*
Cc1ccc2nc3sc(C(=O)N4CCOCC4)c(N)c3cc2c1,-1.1,-26.2,7.1,-8.1,-0.7
COC(=O)c1cc(C(=O)N2CCN(c3cccc(Cl)c3)CC2)cc([N+](=O)[O-])c1,1.3,21.7,6.1,1.7,-0.7
COCCCNC(=O)Cc1coc2ccc3ccccc3c12,1.0,-84.6,8.4,3.2,-9.3
O=C1c2cccc3cccc(c23)C(=O)N1OS(=O)(=O)c1ccccc1,11.6,i,-3.4,-17.8,-32.7
SMILES,thrombin 1536,Calpain2 inh,FXIIa inh 1536,FXIa inh,KLK5 inh
O=C(c1ccccc1)N1CCN(S(=O)(=O)c2ccccc2)CC1,0.4,-19.3,8.6,0.1,0.0
COc1ccc(/C=N/NC(=O)CCn2cnc3ccccc32)cc1,9.8,16.7,40.3*,40.5*,40.6*
O=C1c2cccnc2Oc2ccc(Cl)cc2N1Cc1ccc(F)cc1,35.8,19.4,14.4,22.4,43.8*
O=C(Cn1c(CO)nc2ccccc21)Nc1cc(C(F)(F)F)ccc1N1CCOCC1,4.4,-32.1,13.4,-7.6,-20.2
C=CCNc1cnn(-c2ccc(C)cc2)c(=O)c1Sc1ccc(C)cc1,1.9,65.3*,-2.0,-4.8,-21.0
N#C/C(=C\c1cccnc1)c1nc2ccccc2[nH]1,11.1,-18.8,32.5,63.1*,38.5
c1ccc(-c2ccc(-c3csnn3)cc2)cc1,2.9,-7.4,10.4,1.9,-9.0
O=S(=O)(Nc1ccc(-c2csc(-c3ccccc3)n2)cc1)c1ccc(F)cc1,-1.4,55.5*,8.1,-0.3,-27.3
Cc1cccc(N2C(=O)CS/C2=N\NC(=O)c2ccc(Br)cc2)c1C,23.4,27.3,13.8,24.9,56.6*
CCOC(=O)C1CCCN(C(=O)c2cc3ncc(Br)cn3n2)C1 (configuration not stated),17.4,0.6,28.1,12.7,47.6*
COc1ccc(OC)c(NC(=O)CSc2ccc3ccccc3c2)c1,2.8,20.7,18.1,7.2,0.6
Nc1c(Cl)cc2c(c1Oc1ccccc1)C(=O)c1ccccc1C2=O,4.9,52.8*,11.9,8.6,-7.1
COc1ccc(C(=O)C23CC4CC(C2)CC(C(=O)c2ccc(OC)cc2)(C4)C3)cc1,-0.1,62.7*,12.8,3.7,.
CCCCNC(=O)c1ccccc1C(=O)NCCCC,0.1,91.4*,11.1,-0.3,1.5
COc1cc(C2N3CC4(C)CN2CC(C)(C3)C4)ccc1O (configuration not stated),-0.5,24.8,5.9,0.4,-22.4
COc1cc(/C=N/NC(=S)Nc2cccnc2)cc(OC)c1OC,-3.2,-15.0,8.2,-1.2,1.4
CC1(C)C(=O)Nc2ccccc2N1C(=O)COC(=O)c1cc([N+](=O)[O-])ccc1N,23.6,35.8,24.4,16.6,48.3*
Cc1ccc(C2=NNC(=O)C(c3ccc(Cl)cc3)C2)cc1 (configuration not stated),-11.4,-19.2,0.5,2.0,-20.8
Cc1csc(NC(=O)c2cccn2C)n1,1.2,-12.5,16.1,7.0,-8.7
Cc1ccc(C(=O)n2nc(-c3ccccc3)nc2NCc2ccco2)cc1,11.7,-0.1,12.0,4.8,10.6
COc1ccc2cc(C(=O)N3CCCCCC3)sc(=O)c2c1OC,2.1,59.6*,27.3,22.8,-22.6
N=c1n(Cc2ccc(Cl)cc2)c2ccccc2n1CC(O)COc1ccccc1 (configuration not stated),-4.6,35.3,3.2,-2.3,-2.2
CC(C)Cc1cc(C(=O)NCCN2CCOCC2)no1,22.8,1.8,0.4,4.9,44.2*
O=C1c2ccccc2C(=O)N1OS(=O)(=O)c1ccccc1,34.3,-13.3,76.5*,42.7*,-23.1
COc1cc(C(=O)OCC(C)=O)ccc1OCc1c(C)noc1C,.,36.6,38.4,42.4*,42.0*
SMILES,thrombin 1536,Calpain2 inh,FXIIa inh 1536,FXIa inh,KLK5 inh
CCCCN(C)S(=O)(=O)c1cc(Br)cc2c1N(C(=O)C1CC1)CC2,5.1,13.2,17.9,2.5,-6.5
Cc1ccc(S(=O)(=O)/N=C/c2ccco2)cc1,104.4*,12.4,30.8,4.7,86.9*
COc1ccc(CCn2c(C)cc(C(=O)CCl)c2C)cc1OC,.,22.6,102.7*,29.9,23.5
Cc1cc(C)cc(OCC(=O)OCCN2C(=O)c3ccccc3C2=O)c1,-2.5,-33.4,6.2,-15.9,-33.0
Cc1cnc(C(=O)OCC(=O)NC23CC4CC(CC(C4)C2)C3)cn1,-11.2,-24.6,-22.0,-14.4,-27.7
N=c1n(Cc2ccccc2)c2ccccc2n1CC(O)COc1ccc(Cl)cc1Cl (configuration not stated),-2.7,52.0*,10.7,0.4,3.9
Cc1cc(N2CCN(C)CC2)nc2ccc(NC(=S)NCc3cccs3)cc12,-1.5,40.5,8.5,-2.3,-0.9
